Laboratory results published in publication PMC4545412 (Planta medica, 2015).
pIC50: −log10 of the molar value. Read-outs that look alike come from different tables or passages of the source.

Legend:
[1] = system: Plasmodium falciparum Dd2; assay: Antimalarial bioassay, 72 h parasite growth assay; type: cell-based; settings: DD2, read-out: P. falciparum IC50
Procedure, shortened: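 72 h growth assay of test compounds on the drug-resistant Dd2 strain of Plasmodium falciparum, following an earlier protocol with minor modifications. Artemisinin was the positive control.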

NF-κB p65 subunit = NF-κB p65 subunit (Homo sapiens, UniProt Q04206); assay: Enzyme-based ELISA NF-κB; type: biochemical
[2] = system: human colon cancer (HT-29) cell line; assay: Cytotoxicity assay against HT-29 human colon cancer cells; settings: for HT-29 ED50: HT-29 human colon cancer cells, > 20 µM considered inactive
[3] = system: human colon cancer (HT-29) cell line
Plasmodium falciparum = settings: cited from earlier work
P. falciparum strain 3D7 = settings: read-out: IC50, in vitro antimalarial activity; cited from earlier work
[4] = system: Candida albicans (ATCC 18804); assay: Antifungal bioassay, growth of the pathogenic yeast; type: cell-based; settings: ATCC18804, read-out: growth inhibition of C. albicans cells
[5] = read-out: NF-κB (p65) IC50, enzyme-based ELISA, > 20 µM considered inactive

Chain of NF-κB p65 subunit (Q04206 whole entry): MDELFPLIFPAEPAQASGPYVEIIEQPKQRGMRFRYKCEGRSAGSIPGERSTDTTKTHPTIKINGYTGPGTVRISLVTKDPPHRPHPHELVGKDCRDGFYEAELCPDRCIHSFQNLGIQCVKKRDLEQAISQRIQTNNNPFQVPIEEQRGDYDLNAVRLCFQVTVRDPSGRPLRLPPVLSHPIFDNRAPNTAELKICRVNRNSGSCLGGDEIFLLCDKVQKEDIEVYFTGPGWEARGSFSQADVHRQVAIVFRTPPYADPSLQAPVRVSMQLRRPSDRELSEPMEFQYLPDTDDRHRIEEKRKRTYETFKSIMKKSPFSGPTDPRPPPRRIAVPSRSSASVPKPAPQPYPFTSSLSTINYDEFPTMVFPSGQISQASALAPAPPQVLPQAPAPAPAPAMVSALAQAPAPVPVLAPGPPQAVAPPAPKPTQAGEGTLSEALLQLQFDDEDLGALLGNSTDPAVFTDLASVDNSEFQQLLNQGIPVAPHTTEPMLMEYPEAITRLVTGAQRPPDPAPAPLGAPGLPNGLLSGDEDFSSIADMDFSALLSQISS

Compound: C[C@@H]1CC[C@H]2[C@@H](C)C(=O)O[C@@H]3O[C@@]4(C)CC[C@@H]1[C@]32OO4 [Artemisinin, reference compound]
- pIC50 [1]: 9.15

Compound: C=C(C)[C@@H]1CC[C@]2(COC(C)=O)CC[C@]3(C)[C@H](CC[C@@H]4[C@@]5(C)CC[C@H](OC(C)=O)C(C)(C)[C@@H]5CC[C@]43C)[C@@H]12 [Compound 8, 3,28-O-diacetylbetulin]
- pIC50 (NF-κB p65 subunit; [5]): < 4.70
- HT-29 ED50 [2]: > 20 µM

Compound: CC(=O)O[C@H]1C(=O)[C@@]2(C)[C@H]([C@H](OC(=O)c3ccccc3)[C@]3(O)C[C@H](OC(=O)[C@H](O)[C@@H](NC(=O)c4ccccc4)c4ccccc4)C(C)=C1C3(C)C)[C@]1(OC(C)=O)CO[C@@H]1C[C@@H]2O [Paclitaxel, reference compound]
- HT-29 ED50 [2]: 0.001 µM

Compound: C=C(C)C1CCC2(CO)CCC3(C)C(CCC4C5(C)CCC(OC(=O)/C=C/c6ccc(O)cc6)C(C)(CO)C5CCC43C)C12 (stereo not drawn) [Compound 1, 3-O-(E)-p-coumaroyl-23-hydroxybetulin]
- pIC50 (NF-κB p65 subunit; [5]): < 4.70
- HT-29 ED50 [2]: > 20 µM

Compound: C=C(C)C1CCC2(CO)CCC3(C)C(CCC4C5(C)CCC(O)C(C)(COC(=O)/C=C\c6ccc(O)cc6)C5CCC43C)C12 (stereo not drawn) [Compound 5, 23-O-(Z)-p-coumaroyl-23-hydroxybetulin]
- pIC50 (NF-κB p65 subunit; [5]): < 4.70
- cytotoxic effect against HT-29 cells (in words) [3]: marginal cytotoxic effects
- HT-29 ED50 [2]: 18.4 µM

Compound: N-3-benzoyldihydrocyclomicrophylline F [Compound 7]
- pIC50 (NF-κB p65 subunit; [5]): < 4.70
- HT-29 ED50 [2]: 1.9 µM

Compound: O-tigloylcyclovirobuxeine-B
- IC50, in vitro antiplasmodial activity (Plasmodium falciparum): 0.46 µg/mL
- pIC50 (Plasmodium falciparum; read-out: IC50, in vitro antiplasmodial activity): 6.04

Compound: C=C(C)C1CCC2(CO)CCC3(C)C(CCC4C5(C)CCC(OC(=O)/C=C\c6ccc(O)cc6)C(C)(CO)C5CCC43C)C12 (stereo not drawn) [Compound 3, 3-O-(Z)-p-coumaroyl-23-hydroxy-3-epi-betulin]
- pIC50 (NF-κB p65 subunit; [5]): < 4.70
- HT-29 ED50 [2]: 3.3 µM

Compound: C=C(C)[C@@H]1CC[C@]2(C(=O)OC)CC[C@]3(C)[C@H](CC[C@@H]4[C@@]5(C)CC[C@H](O)C(C)(C)[C@@H]5CC[C@]43C)[C@@H]12 [its methylate]
- pIC50 (P. falciparum strain 3D7): 5.15

Compound: C[C@@H]1[C@H](O)[C@@H](C)/C=C/C=C/C=C/C=C/C=C/C=C/C=C/[C@H](O[C@@H]2O[C@H](C)[C@@H](O)[C@H](N)[C@@H]2O)C[C@@H]2O[C@](O)(C[C@@H](O)C[C@@H](O)[C@H](O)CC[C@@H](O)C[C@@H](O)CC(=O)O[C@H]1C)C[C@H](O)[C@H]2C(=O)O [amphotericin B]
- inhibition at 200 µg/mL [4]: 100%

Compound: C=C(C)[C@@H]1CC[C@]2(CO)CC[C@]3(C)[C@H](CC[C@@H]4[C@@]5(C)CC[C@H](O)C(C)(C)[C@@H]5CC[C@]43C)[C@@H]12 [Compound 6, betulin]
- pIC50 (NF-κB p65 subunit): < 4.70
- pIC50 [1]: < 5.00
- HT-29 ED50 [2]: > 20 µM

Compound: C=C(C)C1CCC2(CO)CCC3(C)C(CCC4C5(C)CCC(OC(=O)/C=C/c6ccc(O)cc6)C(C)(CO)C5CCC43C)C12 (stereo not drawn) [Compound 2, 3-O-(E)-p-coumaroyl-23-hydroxy-3-epi-betulin]
- pIC50 (NF-κB p65 subunit; [5]): < 4.70
- cytotoxic effect against HT-29 cells (in words) ([2]; HT-29 cells): marginal cytotoxic effects
- HT-29 ED50 [2]: 13.2 µM

Compound: C=C(C)[C@@H]1CC[C@]2(CO)CC[C@]3(C)[C@H](CC[C@@H]4[C@@]5(C)CC[C@H](O)[C@@](C)(CO)[C@@H]5CC[C@]43C)[C@@H]12 [Compound 9, 23-hydroxybetulin]
- pIC50 (NF-κB p65 subunit; [5]): 5.40
- HT-29 ED50 [2]: > 20 µM

Compound: C=C(C)C1CCC2(CO)CCC3(C)C(CCC4C5(C)CCC(O)C(C)(COC(=O)/C=C/c6ccc(O)cc6)C5CCC43C)C12 (stereo not drawn) [Compound 4, 23-O-(E)-p-coumaroyl-23-hydroxybetulin]
- pIC50 (NF-κB p65 subunit; [5]): < 4.70
- HT-29 ED50 [2]: > 20 µM
